We go through 1 compound from paper PMC11362799 (The Journal of Biological Chemistry, 2024).

Structures are written as SMILES.

The target of the experiment is T1, human Gal-4C (Homo sapiens, UniProt P56470).
T1 sequence (P56470 179-323): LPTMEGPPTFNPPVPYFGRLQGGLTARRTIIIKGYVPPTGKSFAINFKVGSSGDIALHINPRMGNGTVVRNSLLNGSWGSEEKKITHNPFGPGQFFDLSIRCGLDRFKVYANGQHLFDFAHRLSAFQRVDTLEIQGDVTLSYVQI
Put plainly: Competitive solid-phase assay: Gal-4C binding to immobilized asialofetuin. The procedure, abridged: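 Human Gal-4C (residues 179–323, C-terminal His-tag, E. coli BL21) at 60 μg/ml final was preincubated 2 h at 37 °C with serially diluted glycan inhibitors; lactose was the reference. Mixtures went onto wells coated overnight at 4 °C with 10 µg/ml ASF (carbonate, pH 9.6) and BSA-blocked, for 2 h at 37 °C. Detection: biotinylated anti-Gal-4, HRP-streptavidin, TMB, A450. Values are means ± SEM from a representative of three experiments.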

As a reminder, the IC50 is the point on the concentration scale where inhibition reaches its midpoint. A low value points to greater potency in that assay.

Compound `OC[C@H]1O[C@@H](O[C@H]2[C@H](O)[C@@H](O)C(O)O[C@@H]2CO)[C@H](O)[C@@H](O)[C@H]1O` (mixture of isomers) [lactose] had an IC50 of 7 mM.
